Bioassay records: PubChem BioAssay, several laboratories
PostGolgi ctrl = inhibits growth of the yeast control strain. efflux-deficient yeast background strain, growth absorbance A615, 16 h. inhibition, % at 10 µM. 5% of 98,000 active. AID 738
Cav32 inh = human Cav3.2 channel inhibition, primary screen; O95180; Cav3.2-expressing cells, Fluo-4 calcium fluorescence FDSS; stronger effect = lower value; B-score at 10 µM; 4% of 100,000 active;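 active = single-dose well whose peak fluorescence ratio is a statistical outlier from its plate by either plate-standardised score or position-corrected B-score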
tolC growth inh = growth inhibitors of E. coli BW25113 tolC mutant | OD615 | growth inhibition, % at 10 µM (by protocol) | 2.2% of 65,000 active;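 active = growth inhibition at or above a cutoff equal to the mean over every tested compound plus 3 SD, cut at about 60% in these data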;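 also: growth measured after 20 h incubation at 37 °C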
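Signal: optical density read at 615 nm; Assay system: E. coli ΔtolC::kan strain BW25113; Times: 20 h incubation with compound, 37 °C; Dosing: 10 µM final, single dose.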
E coli WT exp = growth inhibitors of E. coli BW25113 wild type; 0.15% of 98,000 active; growth inhibition, % at 100 µM; OD600 absorbance;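 active = growth inhibition above about 50% at one test dose, limit read from the data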;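 also: growth measured after 20 h incubation at 37 °C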
PostGolgi yeast = growth inhibition of a yeast mutant, post-Golgi transport screen; post-Golgi transport phenotypic cell assay; inhibition, % at 10 µM; 0.9% of 98,000 active; AID 739;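 also: yeast cells grown in 1536-well plates; yeast grown about 18 h at 30C before absorbance read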
* marks the source's active call; other numbers are inactive results; x = no result shown. Shown are actives, neighbours in structure and some others; about 8.4% of the full set was active somewhere. Rule as the data show it, unless noted: active = inhibition above about 30%; inactive = the rest.

SMILES	PostGolgi ctrl	Cav32 inh	tolC growth inh	E coli WT exp	PostGolgi yeast
O=C(Nc1ccccc1)/C(=C/c1ccccc1)c1ccccc1	40.3*	-2.37	x	-3.0	-6.4
COc1ccc(N2CCN(CCCNS(=O)(=O)c3ccc4c(c3)oc(=O)n4C)CC2)cc1	31.8*	0.445	-6.4	10.0	-6.8
CC(c1ccco1)N(C(=O)c1ccc(C#N)cc1)c1ccccn1 (configuration not stated)	5.0	1.89	x	-2.0	-14.4
CCC(C)n1c(C)nc2c(c1=O)c1nc3ccccc3nc1n2CCC1=CCCCC1 (configuration not stated)	12.8	-0.361	x	-5.0	7.9
CCOC(=O)c1ccc(NC(=O)COc2ccc(-n3cnnn3)cc2)cc1	-3.1	-0.364	2.6	10.0	12.3
O=C(CN1C(=O)C2C3C=CC(C3)C2C1=O)Nc1nc2ccccc2[nH]1 (configuration not stated)	0.9	-1.11	x	0.0	0.2
CC(C)N(Cc1nc(-c2ccccc2)no1)C(=O)C(C)(C)C	12.5	-1.3	3.8	-5.0	-6.5
CCC(=O)N1CCN(c2ccc(Cl)cc2NC(=O)Cc2ccccc2)CC1	18.0	-6.04*	43.0	-2.0	18.7
COCC(=O)/C=C1\Sc2ccccc2N1C	36.1*	1	-9.0	6.0	-0.9
O=C(CCCCn1c(=O)[nH]c2ccccc2c1=O)N1CCN(c2cccc(C(F)(F)F)c2)CC1	6.7	-9.43*	19.4	4.0	1.4
CN(C)S(=O)(=O)c1ccc(NC(=O)COC(=O)c2ccccn2)cc1	2.5	1.19	x	5.0	-19.4
O=C(COc1cccc2ccccc12)N1c2ccccc2CCc2ccccc21	32.3*	-6.65*	x	-17.0	17.7
Fc1ccccc1COc1ccc(Br)cc1CNCc1ccncc1	96.6*	0.827	x	8.0	99.5*
COc1ccc(C)cc1NC(=O)c1nnn(Cc2cc(C)ccc2C)c1N	18.4	-1.74	18.8	1.0	1.0
CCN(CC)S(=O)(=O)c1ccc(NS(=O)(=O)c2ccc(C)c(C)c2)cc1	2.4	-4.35*	x	-3.0	-0.6
CC(C)C(=O)N1CCN(c2c(Cl)cccc2[N+](=O)[O-])CC1	6.2	-1.31	x	5.0	-6.8
COc1cc(S(=O)(=O)NC2CCCCC2C)ccc1Cl (configuration not stated)	48.7*	-3	51.3	7.0	-2.9
Cc1cc(C(=O)CN2C(=O)NC3(CCCc4ccccc43)C2=O)c(C)n1Cc1ccccc1 (configuration not stated)	12.2	-4.4*	x	-8.0	-7.5
O=C(OCn1nnc2ccccc2c1=O)c1cn(-c2ccccc2)nc1-c1cccnc1	4.0	x	14.6	2.0	34.2*
CCOC(=O)CC(=O)CSc1nc2nc(C)cc(C)n2n1	30.4*	1.79	-8.5	3.0	-2.4
O=c1c2c(n3cnnc3n1-c1ccccc1)-c1ccccc1CC21CCCCC1	19.6	0.138	x	-2.0	12.5
CCOc1ccc(Cl)cc1S(=O)(=O)N1CCN(c2ccc(C)c(C)c2)CC1	12.7	-5.41	x	-9.0	-10.4
Brc1ccc(OCCOCCN2CCOCC2)cc1	-2.0	0.114	-9.5	11.0	-3.9
CCCN(CCC)S(=O)(=O)c1ccc(NS(C)(=O)=O)cc1	5.7	-0.544	13.2	-1.0	4.1
Cc1cccc(C)c1NC(=O)c1sccc1SCc1cccc(C(F)(F)F)c1	51.2*	-2.96	x	-24.0	-6.3
SMILES	PostGolgi ctrl	Cav32 inh	tolC growth inh	E coli WT exp	PostGolgi yeast
CCCN1C(=O)S/C(=C\c2ccc(N3CCOCC3)cc2C)C1=O	4.1	-0.827	x	-4.0	-0.5
Oc1ccc(-c2csc(-c3ccccc3)n2)cc1O	59.0*	x	x	35.0	0.6
COc1ccccc1NC(=O)c1cc2n(n1)C(C(F)(F)F)CC(c1ccc3c(c1)OCO3)N2 (configuration not stated)	37.5*	-1.05	47.5	-6.0	11.8
CO/N=C(\c1nonc1N)N1CCN(c2ccc(Cl)cc2[N+](=O)[O-])CC1	57.7*	x	x	-22.0	-7.2
NC(=O)C1(NC(=O)[C@@H]2CC3(CC(c4cccc(NC(=O)[C@@H]5CCC(=O)N5)c4)=NO3)CN2C(=O)c2cnccn2)CC1 (some centres not stated)	2.2	0.896	x	-2.0	-2.3
O=C1Nc2cc(Cl)c(Cl)cc2N(O)N1c1ccccc1	-3.4	0.0929	x	7.0	6.1
COc1ccc(-c2oc(NC(C)=O)c(C#N)c2-c2ccc(OC)cc2)cc1	6.5	-0.722	x	-4.0	-6.1
O=C1COc2ccc(C(=O)CSc3nnc(Cc4cccs4)n3-c3ccccc3)cc2N1	4.9	-5.36*	8.2	33.0	16.0
Cc1cc(NC(=O)NC(=O)c2cccc(OC(F)(F)C(F)F)c2)n[nH]1	33.4*	0.889	-9.8	-2.0	-11.1
Cc1cccc(C)c1NC(=O)CS(=O)CC(=O)NC1CCCc2ccccc21 (configuration not stated)	5.2	0.248	1.6	3.0	1.7
Cc1ccc(-n2c(=O)[nH]cc(C(=O)Nc3ccc4c(c3)OCCO4)c2=O)cc1C	4.8	0.805	67.1*	-6.0	0.5
Cc1ccc(C2CC(c3cccs3)=NN2C(=O)c2ccc(Br)o2)cc1 (configuration not stated)	83.2*	-4.04*	x	-26.0	93.0*
O=C(NCCN1CCN(c2ccccc2)CC1)c1ccc(NC(=O)C2CCCO2)cc1 (configuration not stated)	1.6	0.554	-2.5	-2.0	-0.8
O=C(OCn1ncc(Br)c(Br)c1=O)c1c(F)cccc1F	26.1	0.989	x	-1.0	57.4*
O=C(Nc1cccc(C(F)(F)F)c1)c1ccc(Cn2cc(Br)cn2)o1	38.5*	-7.18*	x	14.0	5.6
CCOc1ccccc1C1C(C(=O)Nc2ccccc2OC)=C(C)Nc2nnnn21 (configuration not stated)	11.0	0.917	2.6	-5.0	1.6
CCOc1ccc(-n2c(N)c(C(=O)NCc3ccco3)sc2=S)cc1	8.0	-0.0145	x	4.0	-2.2
Cn1c(Oc2ccccc2NCc2cccc(Br)c2)cc(=O)n(C)c1=O	37.9*	-8.09*	x	0.0	3.8
COCC(COCCCNC(=O)Nc1ccc(Br)cc1)OC (configuration not stated)	2.5	0.902	-2.5	-17.0	10.8
Cc1cc(Cl)ccc1OCC(=O)NCCOc1nc(N2CCOCC2)nc(N2CCOCC2)n1	2.5	1.56	x	-5.0	8.3
CC(C)(C)NC(=O)CSc1ccc(C(C)(C)C)cc1	x	-1.34	x	x	x
Cc1ccc(-c2nc(NC(=O)CSc3nnnn3-c3ccccc3)ns2)cc1	47.9*	-0.282	17.6	-8.0	5.2
COC(=O)c1sccc1NC(=O)CN1CCN(c2ccc(F)cc2)CC1	32.1*	-1.93	53.7	-34.0	-1.4
Cc1cccc(N2CCN(C(=O)C3CCN(c4nnc(-n5cccc5)s4)CC3)CC2C)c1 (configuration not stated)	4.9	-1.97	23.4	-18.0	6.0
CN(CC(=O)Nc1nc2ccccc2s1)S(=O)(=O)c1ccc(Cl)cc1	31.1*	-1.18	x	-5.0	2.3
SMILES	PostGolgi ctrl	Cav32 inh	tolC growth inh	E coli WT exp	PostGolgi yeast
O=C(C1CCN(c2ccc(N3CCOCC3)nn2)CC1)N1CCN(c2ccc(F)cc2)CC1	-4.6	0.968	-3.8	0.0	11.2
O=C1CCCN1CCCN1C(=O)N[C@@H](Cc2ccccc2)C1=O	35.2*	0.0818	-16.1	-8.0	8.4
CCCNS(=O)(=O)c1ccc(OCC(=O)N2CCC(C(=O)OCC)CC2)cc1	31.3*	0.132	48.9	4.0	-6.8
Cc1ccc(C(=O)OCC(=O)N2CCc3ccccc32)cc1	-6.5	-0.537	x	-3.0	6.5
COc1ccc2c(c1)S/C(=C\C(=O)c1ccncc1)N2C	85.9*	-0.116	4.1	-3.0	51.0*
C#Cc1ccc([C@H]2C=C(C(=O)NC3CC3)O[C@@H](OCC)[C@@H]2CCCO)cc1	x	1.07	x	x	x
CCc1ccc(C2C(C#N)=C(N)C(C#N)(C#N)C3=CCC(C(C)(C)C)CC32)cc1 (configuration not stated)	x	-0.946	x	x	x
COc1ccc(OC)c(/C(O)=C/C(=O)C(=O)Nc2cc(C)cc(C)c2)c1	22.0	-9.1*	x	17.0	-1.5
